Consider one molecule from publication PMC6347715 (Proceedings of the National Academy of Sciences of the …, 2019).

Values after ≈ are worked out from the molar mass of the structure shown.

The nature of series [1]: Permeability in LLC-PK1 cell assay. The class given is in vitro ADME. The note with it: pig.
The nature of series [2]: Solubility in fasted state-simulated intestinal fluid. The class given is physicochemical.
The subject of series [3] is CYP3A4. The series is described as follows: CYP3A4 induction. Format: in vitro ADME. The note with it: human.
Series [4] is described as follows: Ames test.
The target in series [5] is P-gp (Homo sapiens, UniProt P08183). The series is described as follows: P-gp-mediated efflux. The note with it: not told. The class given is in vitro ADME.
Chain of P-gp (P08183 whole entry): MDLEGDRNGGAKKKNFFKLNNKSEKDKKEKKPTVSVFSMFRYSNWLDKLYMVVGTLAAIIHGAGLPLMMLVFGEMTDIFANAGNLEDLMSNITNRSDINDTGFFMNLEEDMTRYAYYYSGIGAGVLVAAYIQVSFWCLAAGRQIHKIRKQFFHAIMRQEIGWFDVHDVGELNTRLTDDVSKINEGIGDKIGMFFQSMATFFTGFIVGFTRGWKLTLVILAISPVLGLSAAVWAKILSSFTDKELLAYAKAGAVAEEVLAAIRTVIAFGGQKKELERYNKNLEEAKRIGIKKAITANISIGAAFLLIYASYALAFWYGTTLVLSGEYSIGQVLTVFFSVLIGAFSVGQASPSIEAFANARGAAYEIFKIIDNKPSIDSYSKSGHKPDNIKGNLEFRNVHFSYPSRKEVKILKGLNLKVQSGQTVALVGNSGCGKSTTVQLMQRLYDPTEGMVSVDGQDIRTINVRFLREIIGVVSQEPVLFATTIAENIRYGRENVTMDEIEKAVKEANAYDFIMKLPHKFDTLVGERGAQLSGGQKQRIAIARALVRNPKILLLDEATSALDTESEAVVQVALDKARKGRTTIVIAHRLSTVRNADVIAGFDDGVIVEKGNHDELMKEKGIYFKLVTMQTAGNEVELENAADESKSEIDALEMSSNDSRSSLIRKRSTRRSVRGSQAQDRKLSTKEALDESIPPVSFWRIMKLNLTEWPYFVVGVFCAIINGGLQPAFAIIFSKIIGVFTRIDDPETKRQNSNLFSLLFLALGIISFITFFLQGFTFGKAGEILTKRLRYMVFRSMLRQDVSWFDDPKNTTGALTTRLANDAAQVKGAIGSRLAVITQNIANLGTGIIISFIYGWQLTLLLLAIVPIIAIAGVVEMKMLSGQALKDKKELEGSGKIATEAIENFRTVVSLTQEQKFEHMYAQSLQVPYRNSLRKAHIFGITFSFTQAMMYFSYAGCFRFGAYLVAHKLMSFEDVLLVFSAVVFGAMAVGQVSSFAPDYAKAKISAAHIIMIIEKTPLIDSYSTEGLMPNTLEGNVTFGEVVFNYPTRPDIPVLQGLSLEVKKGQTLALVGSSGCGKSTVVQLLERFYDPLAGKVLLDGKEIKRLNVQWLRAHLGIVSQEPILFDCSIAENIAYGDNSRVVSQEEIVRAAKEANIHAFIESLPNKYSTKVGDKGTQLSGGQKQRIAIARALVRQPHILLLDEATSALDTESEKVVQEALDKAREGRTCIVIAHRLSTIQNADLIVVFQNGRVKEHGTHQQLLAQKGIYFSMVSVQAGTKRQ
Series [6] deals with CYP2C9 (Homo sapiens, UniProt P11712). The series is described as follows: CYP2C9 inhibition. The class given is in vitro ADME.
Chain of CYP2C9 (P11712 whole entry): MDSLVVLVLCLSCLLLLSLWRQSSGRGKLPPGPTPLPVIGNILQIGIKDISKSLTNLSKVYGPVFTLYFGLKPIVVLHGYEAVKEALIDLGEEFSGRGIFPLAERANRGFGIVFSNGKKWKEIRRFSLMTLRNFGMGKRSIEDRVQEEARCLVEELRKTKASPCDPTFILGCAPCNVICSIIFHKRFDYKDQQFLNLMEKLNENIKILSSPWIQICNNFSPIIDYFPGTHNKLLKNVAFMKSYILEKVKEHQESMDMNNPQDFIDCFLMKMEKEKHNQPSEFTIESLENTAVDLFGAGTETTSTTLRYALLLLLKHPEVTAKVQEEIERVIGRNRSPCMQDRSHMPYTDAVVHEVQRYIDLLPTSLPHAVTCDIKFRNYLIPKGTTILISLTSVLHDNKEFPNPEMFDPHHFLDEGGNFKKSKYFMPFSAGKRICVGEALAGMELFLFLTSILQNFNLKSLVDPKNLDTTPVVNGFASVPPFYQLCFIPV
Series [7] is described as follows: Mouse PK in BALB/c mice. The note with it: in vivo.
Series [8] has as its system B. malayi. As to the kind of experiment: Adult B. malayi SCID mouse model: parasitology readout. The class given is in vivo, Brugia malayi. The note with it: over the 6 wk of observation post treatment.
For series [9], the system named is CYP1A, CYP2C9, CYP2C19, CYP2D6, CYP3A. As to the kind of experiment: Time-dependent inhibition of five major human CYP450 isoforms. The class given is in vitro ADME.
For series [10], the system named is Wolbachia within female B. malayi adult parasites. As to the kind of experiment: Adult B. malayi SCID mouse model: Wolbachia load. The class given is in vivo, Brugia malayi. The note with it: 100 mg/kg, 7 d orally.
Series [11] can be described thus: Aqueous solubility in pH 7.4 PBS buffer. Format: physicochemical.
For series [12], the system named is L. sigmodontis. The series is described as follows: L. sigmodontis gerbil model: parasitology readout. Format: in vivo, Litomosoides sigmodontis. The gist of the method:
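Gerbils were infected with L. sigmodontis via mites and given oral treatment from 13 wk post infection. Starting at 12 wk post infection, 10 µL of saphenous-vein blood was taken every two weeks and diluted in 300 µL Hinkelmann solution. Samples were centrifuged at 400 × g for 5 min, and the pellet was resuspended in 1 mL. Total mf were counted microscopically in a Sedgewick Rafter chamber, with follow-up to 18 wk after treatment start.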

Series [13] deals with Wolbachia within B. malayi mf. As to the kind of experiment: B. malayi microfilaria time-kill assay. Format: cell-based, Brugia malayi. The note with it: drug concentration 10 times EC50; exposures 1, 2, 6 d. The gist of the method: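 This is a time-kill variant of the 6-d B. malayi mf assay: 8,000 mf per well in supplemented RPMI at 37 °C, 5% CO2. Drug was removed by a wash step on the indicated exposure day. Wolbachia was then quantified by wsp/gst qPCR, with five replicates per time point per treatment. Results come from one experiment.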

Series [14] concerns Wolbachia in female adult L. sigmodontis. The series is described as follows: L. sigmodontis gerbil model: Wolbachia load. The note with it: 18 wk post treatment. The class given is in vivo, Litomosoides sigmodontis. The gist of the method: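 Female gerbils aged 6–8 wk were infected by exposure to Ornithonyssus bacoti mites carrying L. sigmodontis L3. Treatment started 13 wk after infection, with animals randomised into groups of n = 5–9. Test compound in PEG300/propylene glycol/water (55/25/20) was given by oral gavage at 2.5 mL/kg. At necropsy 18 wk after treatment start, worms were recovered from the serous cavities. Wolbachia was measured by ftsZ qPCR in 5–20 individual female worms. Groups were compared with untreated controls by Kruskal–Wallis with Dunn's test.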

Series [15] can be described thus: pKa. The class given is physicochemical.
The subject of series [16] is Wolbachia pipientis (wAlbB) in C6/36 cells. As to the kind of experiment: Anti-Wolbachia cell-based assay. The note with it: C6/36, read-out: EC50 anti-Wolbachia, cell assay.

The molecule `C[C@H]1COCCN1c1nc(NCc2cccnc2C(F)(F)F)c2cccnc2n1` [AWZ1066S, (S)-2-(3-methylmorpholino)-N-((2-(trifluoromethyl)pyridin-3-yl)methyl)pyrido[2,3-d]pyrimidin-4-amine] had a Papp in series [1] of 7.4 ×10⁻⁶ cm/s. Further, the solubility is 560 µg/mL (≈ 1380 µM) in series [2] and 238 µM (≈ 96.2 µg/mL) in series [11]. Moreover, the IC50 in series [3] is 37 µM; in series [6] it was 9.7 µM. In addition, the Ames test result in series [4] is given as “negative”. Moreover, in series [5], the efflux ratio is 7.8. In [7] (BALB/c SCID, po), the bioavailability fell in the range of 54 to 91%. The molecule also showed a clearance in series [7] (iv, 5 mg/kg, total clearance, dosed intravenously) of 7.83 mL/min/kg. The “mice in which release of mf was completely prevented” value in series [8] is listed as 9/10. The time-dependent inhibition entry in series [9] is recorded as “does not show any time-dependent inhibition”. For the same molecule, in series [10], the “Wolbachia reduction compared with the vehicle group” value is on record as 98%. Besides, in [12] (7-d treatment), the “time from which peripheral blood microfilaremia began to decline” value stood at 6 wk post treatment. In addition, in [12] (7-d treatment groups, sustained until 18 wk), the “time from which amicrofilaremia was evident” value came out at 14 wk post treatment. In addition, the “drug exposure needed for maximum reduction of Wolbachia” value in series [13] worked out at 1 days. Moreover, the “Wolbachia load reduction compared with control untreated animals” value in series [14] (50 mg/kg orally twice daily 7 d) and in series [14] (100 mg/kg orally twice daily 7 d) was more than 99% in each case. Moreover, in series [15], the pKa is 5.6. The EC50 in series [16] is 0.0025 ± 0.0004 µM.

In general, Papp refers to the rate of passage across a membrane or cell layer, normalised by area and donor concentration. One may read the solubility as the concentration that dissolves in the medium under given conditions. Usually IC50 stands for the concentration at which inhibition is half-maximal. Lower therefore signals inhibition by little substance. Usually efflux ratio stands for a quotient of directional permeabilities that is used to spot active efflux. In general, bioavailability refers to the share of a dose that reaches the circulation, judged against a reference dose that is usually intravenous. A word on the clearance: it is a measure of how efficiently the substance is removed, as volume per time. Read a low clearance as inefficient removal. In general, pKa refers to the pH at which an ionisable group is half protonated. Read a high pKa as a group that holds its proton tightly. The EC50 is the concentration at which the effect is half-maximal.
